Data taken from ChEMBL document CHEMBL1132185, “3-O-Desacyl monophosphoryl lipid A derivatives: synthesis and immunostimulant activities” (J Med Chem, 1999).

Tests used:
[1] = (§1) lethal toxicity produced when compound is administered along with […] (iv); assay type: organism-based; conditions: in vivo
[2] = Ability to induce iNOS gene expression assessed in an in vitro system utilizing peritoneal exudate cells(PEC) from Propionibacterium acnes-primed mice; assay type: functional; conditions: Mus musculus; read-out: ED50 (the source's name)
Outline: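 ICR mice (female, 4-8 weeks) primed i.p. on day 0 with 1 mg heat-killed P. acnes in 0.2 mL saline; peritoneal exudate cells harvested day 4, adhered at 2 × 10^5 cells/well, nonadherent cells washed off. Test materials at various concentrations, in quadruplicate, in RPMI-1640 with 10% FCS for 24 h at 37 °C. Supernatant nitrite measured by Griess reaction; ED50 from nonlinear curve fit.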

Oryctolagus cuniculus [3] = experiment: Total temperature rise in three rabbits at a dose of 10 ug/kg; assay type: functional
Outline: (§2)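 USP three-rabbit pyrogen test in New Zealand white rabbits (female, 1.5–5.0 kg). Stocks were 100 µg/mL in 10% aq EtOH, diluted in D5W and given into the marginal ear vein at 3 mL/kg. Rectal temperature was taken every 30 min for 3 h and the maximum rise over baseline recorded per rabbit. MPD is the dose giving a three-rabbit total rise ≥1.2 °C.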

Oryctolagus cuniculus [4] = species: Oryctolagus cuniculus; experiment: Minimum pyrogenic dose(MPD) was determined; assay type: functional; outline: as §2
[5] = as §1; assay type: organism-based, Homo sapiens; conditions: mouse, in vivo
Homo sapiens = species: Homo sapiens; experiment: Relative ex vivo cytokine induction in human whole blood stimulated with 10 ug/mL (done by ELISA)for Interleukin (IL1-beta); assay type: functional
Outline: (§3)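 Heparinized whole blood from one healthy human volunteer, 0.45 mL, was mixed with 0.05 mL PBS (pH 7.4) containing test compound. It was incubated 4 h at 37 °C with shaking, then diluted with 1.5 mL PBS and centrifuged. Supernatant TNF-α and IL-1β were quantified in duplicate by sandwich ELISA.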

[6] = biological target: Tumor necrosis factor (Homo sapiens) (UniProt P01375); experiment: Relative ex vivo cytokine induction in human whole blood stimulated with 10 ug/mL (done by ELISA) for Tumor necrosis factor alpha; assay type: functional, tissue-based; outline: as §3
Tumor necrosis factor (Homo sapiens), sequence (P01375 whole entry): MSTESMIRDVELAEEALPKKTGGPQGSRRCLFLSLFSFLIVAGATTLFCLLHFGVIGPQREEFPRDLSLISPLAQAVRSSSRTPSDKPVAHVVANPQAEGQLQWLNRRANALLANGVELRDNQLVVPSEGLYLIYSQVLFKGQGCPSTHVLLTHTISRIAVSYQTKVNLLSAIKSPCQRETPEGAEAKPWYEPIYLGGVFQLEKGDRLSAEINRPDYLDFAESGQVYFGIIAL

Mus musculus [7] = species: Mus musculus; experiment: Adjuvant activity was assessed by measuring tetanus toxoid-specific antibody responses in serum of mice immunised. (evaluated as IgG1); assay type: functional
Outline: (§4)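 Mice immunised on day 0 and day 21 with tetanus toxoid (2 μg per 2 mL emulsion) plus test article in 2.5% oil-water emulsion (12% lecithin-squalene oil phase; 0.1% Tween 80-saline aqueous phase). Controls received toxoid in 2.5% oil-water vehicle. Sera were taken from the orbital plexus 14 days after the second injection, diluted 2-fold ×11 from 1:200 and tested individually by toxoid-coated ELISA. Values are test titer/vehicle control titer.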

Mus musculus [8] = species: Mus musculus; experiment: Adjuvant activity was assessed by measuring tetanus toxoid-specific antibody responses in serum of mice immunised. (evaluated as IgG2b); assay type: functional; outline: as §4
Mus musculus [9] = species: Mus musculus; experiment: Adjuvant activity was assessed by measuring tetanus toxoid-specific antibody responses in serum of mice immunised. (evaluated as total Ig); assay type: functional; outline: as §4
Mus musculus [10] = species: Mus musculus; experiment: Adjuvant activity was assessed by measuring tetanus toxoid-specific antibody responses in serum of mice immunised. (evaluated as IgG2a); assay type: functional; outline: as §4

Compound | LD50 [1] | EC50 [2] | Fever response (Oryctolagus cuniculus [3]) | MPD (Oryctolagus cuniculus [4]) | LD50 [5] | Induction (Homo sapiens) | Induction [6] | Adjuvant activity (Mus musculus [7]) | Adjuvant activity (Mus musculus [8]) | Adjuvant activity (Mus musculus [9]) | Adjuvant activity (Mus musculus [10])
CCCCCCCCCCC[C@H](CC(=O)NC1C(O)OC(COC2OC(CO)C(OP(=O)(O)O)C(OC(=O)C[C@@H](CCCCCCCCCCC)OC(=O)CCCCC)C2NC(=O)C[C@@H](CCCCCCCCCCC)OC(=O)CCCCC)C(O)C1O)OC(=O)CCCCC.CCN(CC)CC (some centres undefined) | 4 µg | > 10000 ng/mL | 1.7 °C | 10 µg/kg | – | – | – | – | – | – | –
CCCCCCCCCCCCCCCC(=O)O[C@H](CCCCCCCCCCC)CC(=O)NC1C(O)OC(COC2OC(CO)C(OP(=O)(O)O)C(OC(=O)C[C@@H](CCCCCCCCCCC)OC(=O)CCCCCCCCCCCCC)C2NC(=O)C[C@@H](CCCCCCCCCCC)OC(=O)CCCCCCCCCCC)C(O)C1O.CCN(CC)CC (some centres undefined) | – | 10 ng/mL | 0.6 °C | 15 µg/kg | 1 µg | 1.4 | 1.6 | – | – | – | –
CCCCCCCCCCCC(=O)O[C@H](CCCCCCCCCCC)CC(=O)NC1C(O)OC(COC2OC(CO)C(OP(=O)(O)O)C(OC(=O)C[C@@H](CCCCCCCCCCC)OC(=O)CCCCCCCCCCC)C2NC(=O)C[C@@H](CCCCCCCCCCC)OC(=O)CCCCCCCCCCC)C(O)C1O.CCN(CC)CC (some centres undefined) | – | 1 ng/mL | 5.3 °C | <2.5 µg/kg | 0.04 µg | 2.9 | 4.6 | – | – | – | –
CCCCCCCCCCCCCC(=O)O[C@H](CCCCCCCCCCC)CC(=O)NC1C(O)OC(COC2OC(CO)C(OP(=O)(O)O)C(OC(=O)C[C@@H](CCCCCCCCCCC)OC(=O)CCCCCCCCCCCCC)C2NC(=O)C[C@@H](CCCCCCCCCCC)OC(=O)CCCCCCCCCCCCC)C(O)C1O.CCN(CC)CC (some centres undefined) | – | 5 ng/mL | 0.3 °C | 15 µg/kg | 1 µg | 3.4 | 1.7 | 4.5 | 4.5 | 8.2 | 14.6
CCCCCCCCCCC[C@H](CC(=O)NC1C(O)OC(COC2OC(CO)C(OP(=O)(O)O)C(OC(=O)C[C@@H](CCCCCCCCCCC)OC(=O)CCCCCCCCC)C2NC(=O)C[C@@H](CCCCCCCCCCC)OC(=O)CCCCCCCCC)C(O)C1O)OC(=O)CCCCCCCCC.CCN(CC)CC (some centres undefined) | – | 0.05 ng/mL | 4.1 °C | <0.06 µg/kg | 0.02 µg | 7.3 | 3 | 2.4 | 4.3 | 6.2 | 6
CCCCCCCCCCC[C@H](CC(=O)NC1C(O)OC(COC2OC(CO)C(OP(=O)(O)O)C(OC(=O)C[C@@H](CCCCCCCCCCC)OC(=O)CCC)C2NC(=O)C[C@@H](CCCCCCCCCCC)OC(=O)CCC)C(O)C1O)OC(=O)CCC.CCN(CC)CC (some centres undefined) | 4.5 µg | > 10000 ng/mL | 1.5 °C | 10 µg/kg | – | – | – | – | – | – | –
CCCCCCCCCCC[C@H](CC(=O)NC1C(O)OC(COC2OC(CO)C(OP(=O)(O)O)C(OC(=O)C[C@@H](CCCCCCCCCCC)OC(=O)CCCCCCC)C2NC(=O)C[C@@H](CCCCCCCCCCC)OC(=O)CCCCCCC)C(O)C1O)OC(=O)CCCCCCC.CCN(CC)CC (some centres undefined) | 0.2 µg | 0.3 ng/mL | 3.9 °C | <2.5 µg/kg | – | – | – | – | – | – | –
